# In ChEMBL document CHEMBL4138042, “A Scaffold Merging Approach to Hsp90 C-terminal Inhibition: Synthesis and Evaluation of a Chimeric Library” (Medchemcomm, 2017):
# Active and inactive are the calls of the source. The calls are words filed in the database; no cut-off is given here.
# Experiments:
# [1] = test system: MCF7; test: Antiproliferative activity in human MCF7 cells incubated for 72 hrs by MTS/PMS cell proliferation assay; type: functional, cell-based; details: MCF7, 72 h
# How it was run: (§1)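 Values are mean ± SD of at least three separate experiments, each run in triplicate.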
# [2] = test system: SK-BR-3; test: Antiproliferative activity in human SKBR3 cells incubated for 72 hrs by MTS/PMS cell proliferation assay; type: functional, cell-based; details: SK-BR-3, 72 h; how it was run: as §1
# [3] = Inhibition of full length chicken Hsp90beta (1 to 728 amino acids); set-up: species or system Gallus gallus
# [4] = molecular target: T1, Heat shock protein HSP90 (Homo sapiens) (UniProt P07900+P08238); test: Inhibition of HSP90 in human MCF7 cells assessed as reduction in ERalpha protein level incubated for 24 hrs by Western blotting method; type: cell-based
# How it was run: (§2)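 Treated MCF-7 cells were analysed by western blot for the Hsp90 clients HER2, CDK4, ER-α and cyclin D1. Actin served as the Hsp90-independent control protein.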
# [5] = test system: MCF7; test: Induction of heat shock response in human MCF7 cells assessed as effect on Hsp70 protein levels at 0.5 and 10 fold antiproliferative IC50 incubated for 24 hrs by Western blotting method; type: cell-based; details: mcf7, 24 h
# [6] = molecular target: T1, Heat shock protein HSP90 (Homo sapiens); test: Inhibition of HSP90 in human MCF7 cells assessed as reduction in cyclin D1 protein level incubated for 24 hrs by Western blotting method; type: cell-based; how it was run: as §2
# [7] = molecular target: T1, Heat shock protein HSP90 (Homo sapiens); test: Inhibition of HSP90 in human MCF7 cells assessed as reduction in CDK4 protein level incubated for 24 hrs by Western blotting method; type: cell-based; how it was run: as §2
# [8] = molecular target: T1, Heat shock protein HSP90 (Homo sapiens); test: Inhibition of HSP90 in human PC3-MM2 cells expressing luciferase assessed as reduction in heat-denatured lucifearse refolding incubated for 1 hr by luciferase rematuration assay; type: cell-based
# How it was run: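 PC3-MM2 cells expressing firefly luciferase were heated to denature luciferase, then incubated with DMSO or test compound. Luciferase activity was then measured to gauge refolding. Read-out is RLU relative to DMSO, given as mean ± SD of at least two separate experiments run in triplicate.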
# [9] = molecular target: T1, Heat shock protein HSP90 (Homo sapiens); test: Inhibition of HSP90 in human MCF7 cells assessed as reduction in HER2 protein level incubated for 24 hrs by Western blotting method; type: cell-based; how it was run: as §2
# [10] = test system: MCF7; test: Induction of heat shock response in human MCF7 cells assessed as effect on Hsp90 protein levels at antiproliferative 0.5 and 10 fold IC50 incubated for 24 hrs by Western blotting method; type: cell-based; details: mcf7, 24 h
# [11] = test system: MCF7; test: Effect on actin protein expression in human MCF7 cells at 0.5 and 10 fold antiproliferative IC50 incubated for 24 hrs by Western blotting method; type: cell-based; details: mcf7, 24 h; how it was run: as §2
SMILES,EC50 [1],EC50 [2],inhibition [8],other results
CN1CCC(Oc2ccc(-c3cccc(NC(=O)c4ccc(C(C)(C)C)cc4)c3)c(-c3cccc(C(F)(F)F)c3)c2)CC1,2.8 µM,1.8 µM,,
CO[C@@H]1[C@@H](OC(N)=O)[C@@H](O)[C@H](Oc2ccc3c(O)c(NC(=O)c4ccc(O)c(CC=C(C)C)c4)c(=O)oc3c2C)OC1(C)C [NOVOBIOCIN],,,,EC50 [3]: 700 µM
COc1cccc(-c2cc(C(=O)Nc3cccc(-c4ccc(OC5CCN(C)CC5)cc4)c3)ccc2OC)c1,1.6 µM,1.5 µM,,
CN1CCC(Oc2ccc(-c3cccc(NC(=O)c4ccc(Br)cc4)c3)c(-c3cccc(C(F)(F)F)c3)c2)CC1,3.9 µM,3 µM,Active,inhibition [4]: Dose-dependent effect; Activity [5]: Non-Toxic; inhibition [6]: Dose-dependent effect; inhibition [7]: Dose-dependent effect; inhibition [9]: Dose-dependent effect; Activity [10]: Non-Toxic; Activity [11]: Non-Toxic
CN1CCC(Oc2ccc(-c3ccc(NC(=O)c4ccc(Br)cc4)cc3)c(-c3cccc(C(F)(F)F)c3)c2)CC1,3.4 µM,3.5 µM,Active,inhibition [4]: Dose-dependent effect; Activity [5]: Non-Toxic; inhibition [6]: Dose-dependent effect; inhibition [7]: Dose-dependent effect; inhibition [9]: Dose-dependent effect; Activity [10]: Non-Toxic; Activity [11]: Non-Toxic
CN1CCC(Oc2ccc(-c3ccc(NC(=O)c4cn(Cc5ccc(C(C)(C)C)cc5)nn4)cc3)c(-c3cccc(C(F)(F)F)c3)c2)CC1,5 µM,4.4 µM,inactive,
CN1CCC(Oc2ccc(-c3ccc(NC(=O)c4ccc(Br)cc4)cc3)c(-c3cccc(F)c3)c2)CC1,5.1 µM,5.2 µM,Active,
COc1ccc(Cn2cc(C(=O)Nc3ccc(-c4ccc(OC5CCN(C)CC5)cc4-c4cccc(C(F)(F)F)c4)cc3)nn2)cc1,0.9 µM,0.5 µM,Active,
COc1cccc(-c2cc(C(=O)Nc3ccc(-c4ccc(OC5CCN(C)CC5)cc4-c4cccc(F)c4)cc3)ccc2OC)c1,2.1 µM,4.2 µM,,
COc1cccc(-c2cc(C(=O)Nc3ccc(-c4ccc(OC5CCN(C)CC5)cc4-c4cccc(C(F)(F)F)c4)cc3)ccc2OC)c1,2.2 µM,1.8 µM,,
CC(=O)Oc1ccc(C(=O)Nc2ccc(-c3ccc(OC4CCN(C)CC4)cc3-c3cccc(C(F)(F)F)c3)cc2)cc1CC=C(C)C,2.6 µM,2.3 µM,,
CN1CCC(Oc2ccc(-c3cccc(NC(=O)c4cn(Cc5ccc([N+](=O)[O-])cc5)nn4)c3)c(-c3cccc(C(F)(F)F)c3)c2)CC1,2 µM,1.9 µM,Active,
CN1CCC(Oc2ccc(-c3ccc(NC(=O)c4cn(Cc5ccc([N+](=O)[O-])cc5)nn4)cc3)c(-c3cccc(C(F)(F)F)c3)c2)CC1,1 µM,0.8 µM,Active,
COc1cccc(-c2cc(C(=O)Nc3cccc(-c4ccc(OC5CCN(C)CC5)cc4-c4cccc(C(F)(F)F)c4)c3)ccc2OC)c1,2.3 µM,1.9 µM,,
CN1CCC(Oc2ccc(-c3cccc(NC(=O)c4ccc(C(C)(C)C)cc4)c3)c(-c3cccc(F)c3)c2)CC1,5.2 µM,6.2 µM,,
CC(=O)Oc1ccc(C(=O)Nc2cccc(-c3ccc(OC4CCN(C)CC4)cc3-c3cccc(F)c3)c2)cc1CC=C(C)C,4.4 µM,3.3 µM,,
CN1CCC(Oc2ccc(-c3ccc(NC(=O)c4ccc(C(C)(C)C)cc4)cc3)c(-c3cccc(F)c3)c2)CC1,4.2 µM,4.2 µM,,
CC(=O)Oc1ccc(C(=O)Nc2cccc(-c3ccc(OC4CCN(C)CC4)cc3-c3cccc(C(F)(F)F)c3)c2)cc1CC=C(C)C,3 µM,2.9 µM,,
COc1cccc(-c2cc(C(=O)Nc3cccc(-c4ccc(OC5CCN(C)CC5)cc4-c4cccc(F)c4)c3)ccc2OC)c1,4.2 µM,4.1 µM,,

# Now from value to molecule, other results behind:
EC50 [1],EC50 [2],inhibition [8],SMILES,other results
3 µM,2.4 µM,,CN1CCC(Oc2ccc(-c3ccc(NC(=O)c4ccc(C(C)(C)C)cc4)cc3)c(-c3cccc(C(F)(F)F)c3)c2)CC1,
2.9 µM,2.2 µM,Active,CN1CCC(Oc2ccc(-c3ccc(NC(=O)c4cn(Cc5ccccc5)nn4)cc3)c(-c3cccc(C(F)(F)F)c3)c2)CC1,
3 µM,3 µM,inactive,CN1CCC(Oc2ccc(-c3cccc(NC(=O)c4cn(Cc5ccc(C(C)(C)C)cc5)nn4)c3)c(-c3cccc(C(F)(F)F)c3)c2)CC1,
1.7 µM,2.2 µM,Active,CN1CCC(Oc2ccc(-c3cccc(NC(=O)c4cn(Cc5ccccc5)nn4)c3)c(-c3cccc(C(F)(F)F)c3)c2)CC1,inhibition [4]: Dose-dependent effect; Activity [5]: Non-Toxic; inhibition [6]: Dose-dependent effect; inhibition [7]: Dose-dependent effect; inhibition [9]: Dose-dependent effect; Activity [10]: Non-Toxic; Activity [11]: Non-Toxic
3.3 µM,3.2 µM,,CC(=O)Oc1ccc(C(=O)Nc2ccc(-c3ccc(OC4CCN(C)CC4)cc3-c3cccc(F)c3)cc2)cc1CC=C(C)C,
4 µM,4 µM,Active,COc1ccc(Cn2cc(C(=O)Nc3cccc(-c4ccc(OC5CCN(C)CC5)cc4-c4cccc(C(F)(F)F)c4)c3)nn2)cc1,
5.6 µM,5.9 µM,Active,CN1CCC(Oc2ccc(-c3cccc(NC(=O)c4ccc(Br)cc4)c3)c(-c3cccc(F)c3)c2)CC1,
2.7 µM,3.5 µM,,COc1cccc(-c2cc(C(=O)NCCc3ccc(OC4CCN(C)CC4)cc3-c3cccc(C(F)(F)F)c3)ccc2OC)c1,
